ChEMBL document CHEMBL4028911, “Discovery of a Small-Molecule Bromodomain-Containing Protein 4 (BRD4) Inhibitor That Induces AMP-Activated Protein Kinase-Modulated Autophagy-Associated Cell Death in Breast Cancer” (J Med Chem, 2017)
Active and inactive are the calls of the source. The calls are words filed in the database; no cut-off is given here.

Key:
MDA-MB-231 [1] = assay: Induction of autophagy in human MDA-MB-231 cells assessed as cytoplasmic vacuolization at 3 uM by electron microscopy; type: functional, cell-based
Outline: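 MCF-7 (1.5 µM) or MDA-MB-231 (3 µM) cells treated for indicated times. Cytoplasmic vacuoles examined by transmission electron microscopy.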

[2] = molecular target: AMP-activated protein kinase, AMPK (Homo sapiens) (UniProt P54646+O43741+P54619+Q9UGJ0+Q9Y478+Q13131+Q9UGI9); assay: Activation of AMPK (unknown origin) at 1 to 10^6 nM using MBP as substrate after 60 mins in presence of ATP by […] assay
Outline: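 ADP-Glo luminescent kinase assay; AMPK or ULK1 enzyme, substrate, ATP and compound diluted in 40 mM Tris pH 7.5, 20 mM MgCl2, 0.1 mg/ml BSA, 50 µM DTT. Enzyme (10 ng) mixed with MBP (0.1 µg/µl)/ATP (10 µM) and compound, 60 min at room temperature. ADP-Glo reagent 40 min, then detection reagent 30 min, luminescence read; signal rises with kinase activity.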

[3] = molecular target: Bromodomain-containing protein 2 (Homo sapiens, UniProt P25440); assay: Inhibition of recombinant human N-terminal GST-tagged BRD2 bromodomain-1 (65 to 187 residues) expressed in Escherichia coli expression system after 120 mins by TR-FRET assay
Outline: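 TR-FRET bromodomain binding. Recombinant BRD domain, BET ligand and test agent in 20 μl assay buffer with 1% DMSO final. Incubated 120 min at room temperature. Blank lacks BET ligand.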

[4] = molecular target: T1, Bromodomain-containing protein 4 (Homo sapiens, UniProt O60885); assay: Inhibition of recombinant human BRD4 bromodomain-1 (49 to 170 residues) expressed in Escherichia coli expression system after 120 mins by TR-FRET assay
[5] = molecular target: T1, Bromodomain-containing protein 4; assay: Inhibition of BRD4 in human MDA-MB-231 cells assessed as reduction in ATG13 protein expression at 3 uM up to 36 hrs by Western blot analysis; type: cell-based
Outline: (§1)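 MCF-7 (1.5 μM) or MDA-MB-231 (3 μM) cells treated for indicated times. Adherent and floating cells lysed in RIPA with 1 mM PMSF. Equal protein run on 10-15% SDS-PAGE, blotted to PVDF, blocked in milk or BSA, HRP/ECL detection. β-actin loading control.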

MCF7 [6] = assay: Antitumor activity against human MCF7 cells xenografted in ig dosed nude BALB/c mouse assessed as tumor growth inhibition administered once a day for 24 days measured every 3 days relative to control; type: functional, organism-based
Outline: (§2)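 Female BALB/c nude mice, 6-8 weeks, 20-22 g, injected subcutaneously with 5×10^6 MCF-7 or MDA-MB-231 cells. At 100 mm³ tumor volume (V = L×W²/2), split into four groups: 25, 50 or 100 mg/kg intragastric once daily for 24 or 27 days, or vehicle. Tumor volume and body weight measured every 3 days; tumors excised and weighed at end. MCF-7 n=7, MDA-MB-231 n=6 per group.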

MDA-MB-231 [7] = assay: Induction of autophagy in human MDA-MB-231 cells assessed as reduction in cell viability at 3 uM administered at 1 hr post […] addition by MTT assay; type: functional, cell-based
Outline: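 MDA-MB-231 cells seeded at 5×10^4 cells/ml and grown 24 h. 3-MA (1 mM) added 1 h before 3 μM test agent. MTT (5 mg/ml) for 4 h, formazan dissolved in DMSO, absorbance read at 570 nm.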

[8] = molecular target: T1, Bromodomain-containing protein 4; assay: Inhibition of BRD4 interaction with AMPK in human MCF7 cells at 1.5 uM by co-immunoprecipitation assay; type: cell-based
Outline: (§3)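 Cells lysed in RIPA buffer (40 mM Tris-HCl pH 7.5, 150 mM NaCl, 0.5% NP-40, 5% glycerol, 10 mM NaF, protease inhibitors). Lysates incubated overnight at 4 °C with BRD4 or p53 antibody plus protein A/G beads, washed 3 times, resolved on 10% SDS-PAGE and blotted for AMPKα or p53.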

MDA-MB-231 [9] = assay: Induction of autophagy in human MDA-MB-231 cells assessed as upregulation of beclin1 expression at 3 uM measured up to 36 hrs by Western blot analysis; type: functional, cell-based
Outline: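 MDA-MB-231 cells (DMEM, 10% FBS, 37 °C, 5% CO2) exposed to 3 μM for indicated times. Adherent and floating cells collected, lysed in RIPA with 1 mM PMSF at 4 °C for 1 h. Protein quantified by DC assay, resolved on 10-15% SDS-PAGE, blotted to PVDF, ECL detection.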

Mus musculus [10] = assay: Induction of cleavage of caspase-3 in BALB/c mouse xenografted with human MDA-MB-231 cells at 100 mg/kg, ig administered once a day for 27 days by Western blot analysis; type: functional, organism-based
Outline: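 Female BALB/c nude mice (6-8 weeks) given 5×10^6 MCF-7 or MDA-MB-231 cells subcutaneously. At 100 mm3 tumours, dosed intragastrically once daily (25, 50, 100 mg/kg, or vehicle) for 24 or 27 days. Excised tumours lysed and probed by western blot for caspase-3 cleavage.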

MCF7 [11] = assay: Antitumor activity against human MCF7 cells xenografted in nude BALB/c mouse assessed as tumor growth inhibition at 25 to 100 mg/kg, ig administered once a day for 24 days measured every 3 days relative to control; type: functional; outline: as §2
Mus musculus [12] = assay: Induction of LC3 accumulation in BALB/c mouse xenografted with human MDA-MB-231 cells at 100 mg/kg, ig administered once a day for 24 days by Western blot analysis; type: functional, organism-based
Outline: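 Tumor tissues excised from MCF-7 or MDA-MB-231 xenograft mice were lysed and analysed by western blot for BRD4, c-Myc, LC3 and cleaved caspase-3.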

MCF7 [13] = assay: Induction of autophagy in human MCF7 cells assessed as induction of autophagic vacuoles at 1.5 uM by MDC-based fluorescence microscopy; type: functional, cell-based
Outline: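 MCF-7 cells treated with 1.5 µM for indicated times. Stained with 0.05 mM monodansylcadaverine and autophagic vacuoles observed by fluorescence microscopy.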

MCF-7 = assay: Downregulation of HMGB1 expression in human MCF-7 cells at 1.5 uM measured up to 24 hrs by Western blot analysis
[14] = molecular target: T1, Bromodomain-containing protein 4; assay: Inhibition of BRD4 interaction with p53 in human MCF7 cells at 1.5 uM by co-immunoprecipitation assay; type: cell-based; outline: as §3
MCF7 [15] = assay: Antitumor activity against CM-Dil-labeled human MCF7 cells implanted in transgenic zebrafish embryos assessed as tumor growth inhibition at 12.5 to 50 uM dosed via sterile dechlorinated tap water and measured on fifth day after implantation by fluorescence assay; type: functional, organism-based
[16] = molecular target: T1, Bromodomain-containing protein 4; assay: Inhibition of BRD4 interaction with AMPK in human MDA-MB-231 cells at 3 uM by co-immunoprecipitation assay; type: cell-based; outline: as §3
MDA-MB-231 [17] = assay: Induction of autophagy in human MDA-MB-231 cells assessed as induction of autophagic vacuoles at 3 uM by MDC-based fluorescence microscopy; type: functional, cell-based
Outline: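 MDA-MB-231 cells exposed to 3 μM for indicated times, stained with 0.05 mM monodansylcadaverine, and autophagic vacuoles viewed by fluorescence microscopy.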

MDA-MB-231 [18] = assay: Inhibition of BRD4 protein expression in human MDA-MB-231 cells at 3 uM measured up to 36 hrs by Western blot analysis; type: functional, cell-based; outline: as §1

Chain of Bromodomain-containing protein 2 (P25440 whole entry, the tested form may be a part): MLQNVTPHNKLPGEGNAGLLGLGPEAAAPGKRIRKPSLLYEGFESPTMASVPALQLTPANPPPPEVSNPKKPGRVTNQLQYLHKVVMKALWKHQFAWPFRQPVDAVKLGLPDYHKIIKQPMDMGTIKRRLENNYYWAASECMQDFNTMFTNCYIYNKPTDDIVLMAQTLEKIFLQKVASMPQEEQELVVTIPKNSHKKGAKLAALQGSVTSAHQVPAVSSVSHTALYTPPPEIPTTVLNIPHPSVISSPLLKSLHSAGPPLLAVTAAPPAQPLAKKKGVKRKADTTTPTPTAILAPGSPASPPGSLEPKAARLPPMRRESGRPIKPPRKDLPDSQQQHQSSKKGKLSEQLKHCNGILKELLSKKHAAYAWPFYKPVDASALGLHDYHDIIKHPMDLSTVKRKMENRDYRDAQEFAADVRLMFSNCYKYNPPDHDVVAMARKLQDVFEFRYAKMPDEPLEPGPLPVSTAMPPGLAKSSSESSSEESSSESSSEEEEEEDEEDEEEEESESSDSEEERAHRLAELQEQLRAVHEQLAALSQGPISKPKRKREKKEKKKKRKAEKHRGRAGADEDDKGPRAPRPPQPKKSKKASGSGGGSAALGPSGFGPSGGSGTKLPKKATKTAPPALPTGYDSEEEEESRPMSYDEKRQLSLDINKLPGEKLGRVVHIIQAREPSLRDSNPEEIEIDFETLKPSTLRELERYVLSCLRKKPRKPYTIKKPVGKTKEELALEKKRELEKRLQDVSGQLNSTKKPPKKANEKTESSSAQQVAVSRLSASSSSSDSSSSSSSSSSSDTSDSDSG

Question: `Cc1cc(-c2nc3sc4c(c3c(=O)[nH]2)CCN(C)C4)cc(C)c1O` was tested. Which Activity (MDA-MB-231 [1]) did it give?
Answer: Active

Question: What about the Activity [2] of the same compound?
Answer: inactive

Question: What about the IC50 [3] of the same compound?
Answer: 24.6 µM

Question: What about the IC50 [4] of the same compound?
Answer: 0.47 µM

Question: And the inhibition [5]?
Answer: Active

Question: What about the TGI (MCF7 [6]) of the same compound?
Answer: Dose-dependent effect

Question: What about the Activity (MDA-MB-231 [7]) of the same compound?
Answer: inactive

Question: And the inhibition [8]?
Answer: Active

Question: And the Activity (MDA-MB-231 [9])?
Answer: Active

Question: What about the Activity (Mus musculus [10]) of the same compound?
Answer: Active

Question: What about the TGI (MCF7 [11]) of the same compound?
Answer: 80%

Question: What about the Activity (Mus musculus [12]) of the same compound?
Answer: Active

Question: And the Activity (MCF7 [13])?
Answer: Active

Question: And the Activity (MCF-7)?
Answer: Active

Question: What about the inhibition [14] of the same compound?
Answer: Active

Question: What about the TGI (MCF7 [15]) of the same compound?
Answer: Active

Question: And the inhibition [16]?
Answer: Active

Question: What about the Activity (MDA-MB-231 [17]) of the same compound?
Answer: Active

Question: And the inhibition (MDA-MB-231 [18])?
Answer: Active
